Laboratory results: ChEMBL document CHEMBL2331540, “Synthesis and SAR study of pyrrolo[3,4-b]pyridin-7(6H)-one derivatives as melanin concentrating hormone receptor 1 (MCH-R1) antagonists” (Bioorg Med Chem Lett, 2013)
Values after ≈ are worked out from the molar mass of the structure shown.

Columns and labels:
[1] = target: Melanin-concentrating hormone receptor 1 (Homo sapiens, UniProt Q99705); assay: Displacement of Eu-MCH from human MCHR1 expressed in CHO cell membranes by TRF assay
In short: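 Competitive binding on membranes of CHO cells expressing human MCH-R1, with Eu-labeled MCH as tracer; bound label read by time-resolved fluorometry, values given as IC50.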

Rattus norvegicus [2] = assay: Oral bioavailability in rat at 10 mg/kg; assay type: ADME, organism-based; conditions: in vivo
In short: (§1)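 Rats dosed at 10 mg/kg by both iv and po routes, n = 3; plasma pharmacokinetic parameters derived from the iv/po study.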

Rattus norvegicus [3] = assay: Volume of distribution at steady state in rat at 10 mg/kg, po and iv; assay type: ADME, organism-based; design: dose 10 mg/kg, route oral; conditions: in vivo; in short: as §1
[4] = Half life in rat at 10 mg/kg, po and iv; assay type: ADME, organism-based; design: dose 10 mg/kg, route oral; conditions: in vivo; in short: as §1
Rattus norvegicus [5] = assay: AUC in rat at 10 mg/kg, po; assay type: ADME, organism-based, Plasma; design: dose 10 mg/kg, route oral; conditions: in vivo; in short: as §1
CYP3A4 = CYP3A4 (Homo sapiens, UniProt P08684); assay: Inhibition of CYP3A4 (unknown origin) at 10 uM relative to control; assay type: ADME
CYP2D6 = CYP2D6 (Homo sapiens, UniProt P10635); assay: Inhibition of CYP2D6 (unknown origin) at 10 uM relative to control; assay type: ADME
[6] = Aqueous solubility of the compound; assay type: physicochemical; conditions: buffer
[7] = Permeability of the compound by PAMPA; assay type: ADME; conditions: read-out: permeability
[8] = Metabolic stability in human liver microsomes measured for 30 mins; assay type: ADME, Microsome; conditions: read-out: Stability
In short: (§2)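 Test compound incubated 30 min with human or rat liver microsomes; stability given as percent remaining.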

[9] = Metabolic stability in rat liver microsomes measured for 30 mins; assay type: ADME, Microsome; conditions: read-out: Stability; in short: as §2

Chain of Melanin-concentrating hormone receptor 1 (Q99705 whole entry): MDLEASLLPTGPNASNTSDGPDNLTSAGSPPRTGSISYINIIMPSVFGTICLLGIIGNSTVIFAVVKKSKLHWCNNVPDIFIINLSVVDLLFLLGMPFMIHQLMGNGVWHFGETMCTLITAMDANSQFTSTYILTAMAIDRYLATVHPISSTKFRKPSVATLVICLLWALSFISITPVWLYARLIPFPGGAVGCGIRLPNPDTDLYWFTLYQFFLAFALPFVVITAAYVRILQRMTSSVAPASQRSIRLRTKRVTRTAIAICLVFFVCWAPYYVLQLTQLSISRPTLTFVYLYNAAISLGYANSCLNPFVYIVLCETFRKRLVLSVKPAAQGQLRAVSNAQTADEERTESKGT
Chain of CYP3A4 (P08684 whole entry): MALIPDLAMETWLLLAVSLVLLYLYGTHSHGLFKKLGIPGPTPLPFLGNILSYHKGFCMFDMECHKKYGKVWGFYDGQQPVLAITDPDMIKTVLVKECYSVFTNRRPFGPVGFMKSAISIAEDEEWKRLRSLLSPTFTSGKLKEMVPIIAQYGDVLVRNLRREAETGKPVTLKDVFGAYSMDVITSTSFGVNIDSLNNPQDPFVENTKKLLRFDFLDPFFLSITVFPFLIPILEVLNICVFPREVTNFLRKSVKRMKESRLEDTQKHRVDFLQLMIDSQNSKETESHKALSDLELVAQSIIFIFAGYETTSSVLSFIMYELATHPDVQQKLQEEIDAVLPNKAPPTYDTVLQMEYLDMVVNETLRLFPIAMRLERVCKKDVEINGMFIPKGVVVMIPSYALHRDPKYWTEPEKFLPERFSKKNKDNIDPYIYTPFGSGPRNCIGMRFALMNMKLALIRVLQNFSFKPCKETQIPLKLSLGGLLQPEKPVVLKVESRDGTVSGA
Chain of CYP2D6 (P10635 whole entry): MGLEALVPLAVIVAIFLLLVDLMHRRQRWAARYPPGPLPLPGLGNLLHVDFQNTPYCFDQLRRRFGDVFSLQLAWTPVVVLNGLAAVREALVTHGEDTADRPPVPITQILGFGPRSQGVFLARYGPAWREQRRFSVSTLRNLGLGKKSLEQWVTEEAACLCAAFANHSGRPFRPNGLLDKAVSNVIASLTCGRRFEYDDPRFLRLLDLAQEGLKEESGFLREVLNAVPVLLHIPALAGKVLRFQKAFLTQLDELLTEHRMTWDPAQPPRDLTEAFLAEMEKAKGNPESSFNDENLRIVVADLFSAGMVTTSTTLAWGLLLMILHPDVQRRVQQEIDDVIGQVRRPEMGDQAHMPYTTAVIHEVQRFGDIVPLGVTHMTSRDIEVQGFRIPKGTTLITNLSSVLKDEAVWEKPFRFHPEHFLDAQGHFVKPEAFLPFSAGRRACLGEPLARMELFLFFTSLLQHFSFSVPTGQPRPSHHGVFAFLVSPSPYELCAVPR

In the case of `COc1cc(N2Cc3ccc(-c4ccc(Cl)cc4)nc3C2=O)ccc1OCCN1CCCC1`, the IC50 [1] is reported as 0.44 µM.
`COc1cc(N2Cc3ccc(-c4ccc(C(F)(F)F)cc4)nc3C2=O)ccc1OCCN1CCCC1` showed an IC50 [1] of 0.54 µM.
For `COc1cc(N2Cc3ccc(Cc4ccc(C(C)(C)C)cc4)nc3C2=O)ccc1OCCN1CCCC1`, the IC50 [1] was 1.91 µM.
Compound `COc1cccc(-c2ccc3c(n2)C(=O)N(c2ccc(OCCN4CCCC4)c(OC)c2)C3)c1` has an IC50 [1] of 2.01 µM.
`COc1cc(N2Cc3ccc(-c4ccccc4C)nc3C2=O)ccc1OCCN1CCCC1` showed an IC50 [1] of 1.04 µM.
`C=Cc1ccc(-c2ccc3c(n2)C(=O)N(c2ccc(OCCN4CCCC4)c(OC)c2)C3)cc1` showed an IC50 [1] of 0.13 µM.
With `COc1cc(N2Cc3ccc(-c4cccc(Cl)c4)nc3C2=O)ccc1OCCN1CCCC1` the IC50 [1] was 5.65 µM.
With `COc1cc(N2Cc3ccc(-c4cccc(C)c4C)nc3C2=O)ccc1OCCN1CCCC1` the IC50 [1] was 0.19 µM.
For `CCc1ccccc1-c1ccc2c(n1)C(=O)N(c1ccc(OCCN3CCCC3)c(OC)c1)C2`, the IC50 [1] was 2 µM.
`CCc1ccc(-c2ccc3c(n2)C(=O)N(c2ccc(OCCN4CCCC4)c(OC)c2)C3)cc1` gave an IC50 [1] of 0.05 µM.
`COc1cc(N2Cc3ccc(Sc4ccc(F)cc4Cl)nc3C2=O)ccc1OCCN1CCCC1` showed an IC50 [1] of 0.08 µM.
Compound `COc1ccc(-c2ccc3c(n2)C(=O)N(c2ccc(OCCN4CCCC4)c(OC)c2)C3)cc1` has an IC50 [1] of 0.34 µM.
For `COc1cc(N2Cc3ccc(-c4cc(C)ccc4C)nc3C2=O)ccc1OCCN1CCCC1`, the IC50 [1] was 0.3 µM.
With `COc1cc(N2Cc3ccc(-c4ccccc4)nc3C2=O)ccc1OCCN1CCCC1` the IC50 [1] was 10 µM.
`COc1ccc(Sc2ccc3c(n2)C(=O)N(c2ccc(OCCN4CCCC4)c(OC)c2)C3)cc1` gave an IC50 [1] of 0.1 µM.
In the case of `COc1cc(N2Cc3ccc(Cc4ccc(F)cc4)nc3C2=O)ccc1OCCN1CCCC1`, the IC50 [1] is reported as 0.08 µM.
Work on `COc1cc(N2Cc3ccc(-c4ccc(C)c(C)c4)nc3C2=O)ccc1OCCN1CCCC1` yielded an IC50 [1] of 0.18 µM.
In the case of `COc1cc(N2Cc3ccc(Sc4ccc(F)cc4F)nc3C2=O)ccc1OCCN1CCCC1`, the IC50 [1] is reported as 0.06 µM.
In the case of `COc1cc(N2Cc3ccc(-c4ccccc4F)nc3C2=O)ccc1OCCN1CCCC1`, the IC50 [1] is reported as 4.13 µM.
For `COc1cc(N2Cc3ccc(Cc4ccc(Cl)cc4)nc3C2=O)ccc1OCCN1CCCC1`, the IC50 [1] was 0.12 µM.
`COc1cc(N2Cc3ccc(Sc4ccc(F)c(Cl)c4)nc3C2=O)ccc1OCCN1CCCC1` gave an IC50 [1] of 0.05 µM.
Work on `COc1cc(N2Cc3ccc(Sc4ccccc4)nc3C2=O)ccc1OCCN1CCCC1` yielded an F (Rattus norvegicus [2]) of 35%, a Vdss (Rattus norvegicus [3]) of 22.7 L/kg and a half-life [4] of 2.8 h. It also gave an AUC (Rattus norvegicus [5]) of 320 ng·h/mL and an IC50 [1] of 0.02 µM.
Compound `COc1cc(N2Cc3ccc(-c4ccccc4Cl)nc3C2=O)ccc1OCCN1CCCC1` has an IC50 [1] of 0.51 µM.
In the case of `COc1cc(N2Cc3ccc(-c4ccccc4OC)nc3C2=O)ccc1OCCN1CCCC1`, the IC50 [1] is reported as 7.11 µM.
In the case of `COc1cc(N2Cc3ccc(-c4ccc(C(C)C)cc4)nc3C2=O)ccc1OCCN1CCCC1`, the IC50 [1] is reported as 0.09 µM.
Compound `COc1cc(N2Cc3ccc(Cc4ccccc4)nc3C2=O)ccc1OCCN1CCCC1` has an IC50 [1] of 0.07 µM.
For `COc1cc(N2Cc3ccc(-c4ccc(C)cc4)nc3C2=O)ccc1OCCN1CCCC1`, the IC50 [1] was 0.08 µM.
Work on `CCCc1ccc(-c2ccc3c(n2)C(=O)N(c2ccc(OCCN4CCCC4)c(OC)c2)C3)cc1` yielded an IC50 [1] of 0.21 µM.
For `COc1cc(N2Cc3ccc(-c4ccc(C(C)(C)C)cc4)nc3C2=O)ccc1OCCN1CCCC1`, the IC50 [1] was 0.32 µM.
`COc1cc(N2Cc3ccc(Cc4ccc(C)cc4)nc3C2=O)ccc1OCCN1CCCC1` gave an IC50 [1] of 0.16 µM.
In the case of `COc1cc(N2Cc3ccc(Sc4ccc(C)cc4)nc3C2=O)ccc1OCCN1CCCC1`, the IC50 [1] is reported as 0.06 µM.
Compound `COc1cc(N2Cc3ccc(Cc4ccccc4C)nc3C2=O)ccc1OCCN1CCCC1` has an IC50 [1] of 0.72 µM.
With `COc1cc(N2Cc3ccc(-c4ccc(F)cc4)nc3C2=O)ccc1OCCN1CCCC1` the IC50 [1] was 3.1 µM.
With `COc1cc(N2Cc3ccc(Sc4ccc(F)c(F)c4)nc3C2=O)ccc1OCCN1CCCC1` the IC50 [1] was 0.05 µM.
Work on `COc1cc(N2Cc3ccc(Sc4ccc(Cl)cc4)nc3C2=O)ccc1OCCN1CCCC1` yielded an IC50 [1] of 0.04 µM.
For `COc1cc(N2Cc3ccc(Sc4ccc(F)cc4)nc3C2=O)ccc1OCCN1CCCC1`, the inhibition at 10 µM (CYP3A4) was under 10%, the inhibition at 10 µM (CYP2D6) was under 10% and the solubility [6] was 104 µg/mL (≈ 217 µM). For the same compound, the Papp [7] was 1.9 ×10⁻⁶ cm/s, the remaining at 0.5 h [8] was 97% and the remaining at 0.5 h [9] was 79%. The F (Rattus norvegicus [2]) was 92%, the Vdss (Rattus norvegicus [3]) was 8.3 L/kg and the half-life [4] was 3.4 h. For the same compound, the AUC (Rattus norvegicus [5]) was 5700 ng·h/mL and the IC50 [1] was 0.03 µM.
In the case of `COc1cc(N2Cc3ccc(Cc4cccc(F)c4)nc3C2=O)ccc1OCCN1CCCC1`, the IC50 [1] is reported as 0.41 µM.
For `CCCCc1ccc(-c2ccc3c(n2)C(=O)N(c2ccc(OCCN4CCCC4)c(OC)c2)C3)cc1`, the IC50 [1] was 2.78 µM.
Work on `COc1cc(N2Cc3ccc(-c4ccc(C#N)cc4)nc3C2=O)ccc1OCCN1CCCC1` yielded an IC50 [1] of 10 µM.
